Values after ≈ are worked out from the molar mass of the structure shown.
Assays:
[1] = (§1) AUC in rat at 5 mg/kg, po at 24 hrs; type: ADME, organism-based, Plasma; set-up: time < 24 hr, dose 5 mg/kg, route oral; settings: plasma
[2] = Cmax in rat at 5 mg/kg, po; type: ADME, organism-based; set-up: dose 5 mg/kg, route oral; settings: in vivo
[3] = Volume of distribution at steady state in iv dosed rat; type: ADME, organism-based; settings: in vivo, read-out: Vdss
How it was run: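 Rats dosed intravenously in PEG 400/ethanol (90:10 v/v); steady-state volume of distribution taken from the iv plasma profile.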

[4] = Clearance in human liver microsomes; type: ADME, Microsome; settings: read-out: CLH
[5] = test system: Rattus norvegicus; assay: (§2) Oral bioavailability in rat at 5 mg/kg; type: ADME, organism-based; settings: in vivo
[6] = test system: Rattus norvegicus; assay: as §1; type: ADME, organism-based, Plasma; set-up: time < 24 hr, dose 5 mg/kg, route oral; settings: in vivo, 24 h
[7] = as §2; type: ADME, organism-based; settings: in vivo
[8] = Clearance in iv dosed rat; type: ADME, organism-based; settings: in vivo
[9] = Aqueous solubility of the compound; type: physicochemical; settings: buffer
[10] = Oral bioavailability in human at 200 mg administered as capsule formulation; type: ADME, organism-based; settings: in vivo
How it was run: (§3)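 Healthy subjects given 200 mg as a spray-dried capsule, fasted, with plasma sampled 0–96 h. Bioavailability is relative to a 20 mg oral solution, based on dose-normalized AUC(INF).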

[11] = Half life in human at 20 mg, po administered as solution measured between 2 and 12 hrs post-dosing; type: ADME, organism-based; settings: in vivo
[12] = Drug absorption in human colon at 200 mg, po measured between 12 to 96 hrs; type: ADME, organism-based; settings: in vivo; how it was run: as §3
[13] = test system: Plasma; assay: Plasma concentration in human at 20 mg, po administered as solution measured after 16 hrs; type: ADME, organism-based; settings: in vivo, BLD = below limit of detection

| SMILES | Cmax [2] | Vd [3] | CLint scaled [4] | F [5] | AUC [6] | also measured |
| --- | --- | --- | --- | --- | --- | --- |
| CNC(=O)c1cc(-c2ncc(F)c3c(C(=O)C(=O)N4CCN(C(=O)c5ccccc5)CC4)c[nH]c23)n[nH]1 |  |  | ≤ 29 mL/min/kg |  |  |  |
| CN(C)C(=O)c1cc(-c2ncc(F)c3c(C(=O)C(=O)N4CCN(C(=O)c5ccccc5)CC4)c[nH]c23)n[nH]1 |  |  | < 21 mL/min/kg |  |  |  |
| NC(=O)c1cc(-c2ncc(F)c3c(C(=O)C(=O)N4CCN(C(=O)c5ccccc5)CC4)c[nH]c23)n[nH]1 |  |  | ≤ 29 mL/min/kg |  |  |  |
| O=C(C(=O)N1CCN(C(=O)c2ccccc2)CC1)c1c[nH]c2c(-c3cnco3)ncc(F)c12 | 1290 nM | 0.14 L/kg | < 21 mL/min/kg |  |  | bioavailability [7]: 20%; AUC at 24 h [1]: 12 µM·h; clearance [8]: 1.4 mL/min/kg |
| O=C(C(=O)N1CCN(C(=O)c2ccccc2)CC1)c1c[nH]c2c(-n3ccnn3)ncc(F)c12 | 9480 nM |  | < 21 mL/min/kg |  |  | solubility [9]: 7 µg/mL (≈ 15.6 µM); bioavailability [10]: 30%; half-life [11]: 1.4 h; bioavailability [7]: 64%; AUC at 24 h [1]: 86 µM·h; Drug absorption [12]: Active; Cp [13]: BLD |
| O=C(NCCN1CCOCC1)c1cc(-c2ncc(F)c3c(C(=O)C(=O)N4CCN(C(=O)c5ccccc5)CC4)c[nH]c23)n[nH]1 |  |  | > 29 mL/min/kg |  |  |  |
| CNC(=O)c1ncc(F)c2c(C(=O)C(=O)N3CCN(C(=O)c4ccccc4)CC3)c[nH]c12 | 326 nM | 0.74 L/kg | < 21 mL/min/kg | 63% | 1.5 µM·h |  |
| Cc1ncn(-c2ncc(F)c3c(C(=O)C(=O)N4CCN(C(=O)c5ccccc5)CC4)c[nH]c23)n1 |  | 0.18 L/kg | < 21 mL/min/kg | 77% | 160 µM·h |  |

Continued, in another order:

| Cmax [2] | Vd [3] | CLint scaled [4] | F [5] | AUC [6] | SMILES | also measured |
| --- | --- | --- | --- | --- | --- | --- |
| 1890 nM | 1.1 L/kg |  |  |  | COc1ncc(OC)c2c(C(=O)C(=O)N3CCN(C(=O)c4ccccc4)CC3)c[nH]c12 | AUC at 24 h [1]: 6.3 µM·h |
| 498 nM | 0.6 L/kg | < 21 mL/min/kg | 61% | 2.1 µM·h | Cc1ccn(-c2ncc(F)c3c(C(=O)C(=O)N4CCN(C(=O)c5ccccc5)CC4)c[nH]c23)n1 |  |
| 1400 nM | 0.25 L/kg | < 21 mL/min/kg | 33% | 12.5 µM·h | O=C(C(=O)N1CCN(C(=O)c2ccccc2)CC1)c1c[nH]c2c(-c3cc[nH]n3)ncc(F)c12 |  |
|  |  | ≤ 29 mL/min/kg |  |  | O=C(C(=O)N1CCN(C(=O)c2ccccc2)CC1)c1c[nH]c2c(-c3cnccn3)ncc(F)c12 |  |
| 8760 nM | 0.26 L/kg | < 21 mL/min/kg | 95% |  | O=C(C(=O)N1CCN(C(=O)c2ccccc2)CC1)c1c[nH]c2c(-n3cncn3)ncc(F)c12 |  |
| 603 nM | 1.4 L/kg | < 21 mL/min/kg | 68% | 2.6 µM·h | NC(=O)c1ncc(F)c2c(C(=O)C(=O)N3CCN(C(=O)c4ccccc4)CC3)c[nH]c12 |  |
